mABHD4 FP: ABHD4 inhibitors, primary screen, biochemical, fluorescence polarization, mouse | purified mABHD4, FP-Rh probe fluorescence polarization | inhibition, % at 8.92 µM | hit rate 0.54% among 370,000 | AID 720543, 2013;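 active = inhibition exceeding the mean over every tested compound plus 3 SD, cut at about 30% in these data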;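 note: 0% = plate median of compound wells and 100% = S159A mutant with DMSO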
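Material: mouse ABHD4 enzyme, wild type; Benchmarks: S159A mutant high control, sample median low control; Buffer or medium: HEPES pH 7.0, NaCl, Pluronic buffer; Signal: fluorescence polarization; Read-out: percent inhibition of probe binding, normalized to plate controls; Timing: pre-incubation 45 min, probe exposure 60 min, at 25 °C; Dosing: 8.92 µM, single dose.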
HTRA1 inhibitor: HTRA1 serine protease inhibitors, primary screen, biochemical, fluorescence polarization, HTS; Q92743; recombinant HTRA1, FP-rhodamine activity-based probe; inhibition, % at 5.96 µM; hit rate 0.5% among 340,000; AID 504803, 2011; in the data active = inhibition above about 36%;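 note: 0% = enzyme with DMSO and 100% = wells lacking enzyme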
Target sequence (Q92743 whole entry, looked up): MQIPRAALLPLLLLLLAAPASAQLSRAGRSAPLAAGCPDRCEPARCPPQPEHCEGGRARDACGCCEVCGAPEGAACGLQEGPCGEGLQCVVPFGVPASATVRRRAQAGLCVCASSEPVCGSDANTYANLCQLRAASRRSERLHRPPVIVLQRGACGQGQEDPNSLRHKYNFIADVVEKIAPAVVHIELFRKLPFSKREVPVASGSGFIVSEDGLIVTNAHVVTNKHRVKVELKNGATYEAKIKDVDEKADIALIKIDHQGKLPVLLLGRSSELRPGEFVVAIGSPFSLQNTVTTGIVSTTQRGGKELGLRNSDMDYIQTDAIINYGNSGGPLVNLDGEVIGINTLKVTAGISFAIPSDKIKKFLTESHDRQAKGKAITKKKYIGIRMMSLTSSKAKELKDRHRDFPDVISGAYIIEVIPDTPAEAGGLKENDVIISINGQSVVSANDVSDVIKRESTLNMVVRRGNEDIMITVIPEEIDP
DAGLB inh: DAGLB lipase inhibitors, primary screen, biochemical, fluorescence, HTS; Diacylglycerol lipase-beta (Homo sapiens), Q8NCG7; HEK293T DAGLB membrane lysate, EnzChek fluorogenic substrate; inhibition, % at 5.17 µM; hit rate 0.059% among 340,000; in the data active = inhibition above about 34%;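 note: 0% = enzyme with vehicle and 100% = wells lacking enzyme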
SIAE primary: human SIAE inhibitors, primary screen, biochemical, fluorescence polarization, FP-Rh probe, 1536-well HTS; SIAE FP-Rh probe binding; inhibition, % at 9.66 µM; hit rate 0.69% among 370,000;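 active = inhibition above a cutoff: mean of compounds within the control limits plus 3 SD of those, cut at about 17% in these data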;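 note: 0% = plate median of compound wells and 100% = probe without SIAE protein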
TCR-CD3 inh: inhibitors of human TCR-CD3 interaction, primary screen, biochemical, fluorescence, TAMRA-labeled TCR probe; inhibition, % at 9.4 µM; AID 651800, 2012; hit rate 0.37% among 360,000; T-cell receptor (TCR); in the data active = inhibition above about 19%;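 note: recombinant mutant TCR 2C K166C tagged with TAMRA read by polarization; 0% = receptor in buffer alone and 100% = receptor with positive control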
HTRA1 conf: HTRA1 protease inhibitors, retest, confirmation, biochemical, fluorescence polarization. hit rate 66% among 1,600. shares compounds with HTRA1 inhibitor. recombinant HTRA1, FP-rhodamine activity-based probe. inhibition, % at 5.96 µM;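 active = mean inhibition over three repeats above a set limit taken from the earlier primary screen, cut at about 37% in these data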;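 note: 0% = HTRA1 with DMSO and 100% = wells lacking HTRA1; inhibitors block probe binding so polarization drops and inhibition rises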
* hit, by the source's call; x = not tested or not shown. Most compounds without a hit are left out; they make up all but 1.5% or so of the library.

SMILES	mABHD4 FP	HTRA1 inhibitor	DAGLB inh	SIAE primary	TCR-CD3 inh	HTRA1 conf
Clc1ccc(-c2nnc(Sc3nc4ccccc4o3)c3ccccc23)cc1	-4.3	137.1*	-4.5	-1.3	3.5	-4.5
CC(=O)NC(c1ccccc1)c1cc([N+](=O)[O-])c2cccnc2c1O (configuration not stated)	21.6	52.9*	12.5	4.6	-4.5	68.8*
COC(=O)C1=C(C)N(Cc2ccc(F)cc2)C(=S)NC1c1cccc(Br)c1 (configuration not stated)	-13.2	x	x	-7.1	6.2	x
O=C(/C=C/c1cn(-c2ccccc2)nc1-c1ccccc1)Nc1ccc(C(=O)O)cc1	-56.0	-39.0	3.7	-135.8	1.1	x
Cc1ccccc1-c1ccc(Nc2ccc(N3CCOCC3)cc2)nn1	x	45.4*	6.2	x	x	53.6*
COc1ccc(-c2c[n+]3c4n2CCCCC4=C(c2ccc(Br)cc2)C3)cc1	1.9	52.4*	10.8	-0.1	-9.0	20.5
CN1CCN(C(c2ccccn2)c2cc(Cl)c3cccnc3c2O)CC1 (configuration not stated)	10.7	39.4*	4.5	10.8	-6.5	65.6*
CCCC(=O)NC(c1ccc(OC)cc1)c1ccc2cccnc2c1O (configuration not stated)	4.1	26.7	16.0	12.4	-4.8	x
Cc1ccc(S(=O)c2ccc([N+](=O)[O-])c3nonc23)cc1 (configuration not stated)	44.3*	43.1*	10.5	-12.2	-3.2	72.7*
N=C(N)c1ccc(N=Nc2c(O)ccc3c2[nH]c2ccccc23)cc1	47.5*	85.0*	19.4	9.3	-2.1	61.3*
CC(C)CCN(C)[C@H]1C[C@H]2c3[nH]c4ccccc4c3CCN2C[C@H]1[C@H](C)O	0.5	x	x	5.6	1.9	x
CN1C(=O)CC(Nc2cccc3cccc(N)c23)C1=O (configuration not stated)	x	38.6*	3.7	x	x	6.6
CCOC1=C2CN(S(=O)(=O)c3ccc(C)cc3)C(c3ccccc3)CC2N(S(=O)(=O)c2ccc(C)cc2)C(c2ccc(Br)cc2)C1 (configuration not stated)	1.1	x	x	0.9	4.5	x
C(=N\Nc1nc2ccccc2[nH]1)/c1cccc2cccnc12	24.1	49.1*	8.4	13.6	-5.3	54.5*
COc1ccc2cc(C(=O)CS(=O)(=O)c3ccc(Cl)cc3)c(=O)oc2c1	14.4	x	x	5.1	2.5	x
COCCn1c(C)cc(/C=N/NC(=O)c2cc3ccccc3cc2O)c1C	x	43.6*	2.7	x	x	20.7
COC(=O)N1C[C@H](OCCCOCc2ccccc2)[C@H]2C[C@@H]1c1ccccc1O2	1.6	x	x	-2.9	3.8	x
O=C(Nc1ccccc1[N+](=O)[O-])NC1CCCCN(Cc2cccc(Cl)c2)C1=O (configuration not stated)	-0.4	x	x	-3.6	x	x
O=C(Oc1ccc(Cl)c2cccnc12)c1ccco1	0.0	72.2*	3.4	1.5	0.4	75.5*
Cc1[nH]c2c(C)cccc2c1CCNC(=O)c1ccc2c(c1[N+](=O)[O-])C(=O)c1ccccc1C2=O	7.0	41.7*	17.8	5.2	4.5	43.5*
CN(Cc1ccccc1)C(=O)OCc1cn(Cc2ccc(F)cc2)nn1	2.0	x	x	-1.7	x	x
CCOC(=O)C1=CC[C@@H](c2ccccc2)C(C#N)(C#N)[C@H]1/C=C/c1ccccc1	-13.1	x	x	-8.9	3.3	x
CCCCN1CCCOc2cc(Br)ccc2S1(=O)=O	2.9	x	x	-7.0	x	x
Cc1cc(C)c2nc(NNC(=O)c3ccc(S(=O)(=O)N4CCCCC4)cc3)sc2c1	15.1	48.7*	-3.4	9.9	-3.3	24.0
CCN(Cc1ccccc1)C(=O)C1CCCN(c2ncccn2)C1 (configuration not stated)	-4.1	x	x	-2.8	x	x
SMILES	mABHD4 FP	HTRA1 inhibitor	DAGLB inh	SIAE primary	TCR-CD3 inh	HTRA1 conf
CC1(OC(=O)C2CCCC2)C(=O)C=C2C=C(c3ccsc3)N(c3ccccc3)C=C2C1=O (configuration not stated)	19.7	39.3*	6.7	5.6	-3.1	32.5
Clc1ccc(C2=C3CCCCn4c(-c5ccccc5)c[n+](c43)C2)cc1	22.8	18.7	4.3	7.3	-3.4	x
O=C(NCCO)c1ccc(Cl)c(Cl)c1	2.5	12.1	0.8	3.7	-3.8	x
CCCCN(C)C(=O)C1CCN(S(=O)(=O)c2ccc3[nH]c(=O)oc3c2)CC1	5.8	x	x	3.0	x	x
CCS(=O)(=O)c1ccc(OC)c(N=Nc2ccc(O)c3ncccc23)c1	20.8	45.0*	2.6	3.5	2.8	31.5
COc1ccc(/C=N/Nc2cc(C)nc3c(C)cccc23)cc1	9.1	-22.3	2.8	-4.2	-3.6	x
CC(C)(C)c1cc(C(=O)N/N=C/c2ccccc2O)n(-c2ccccc2)n1	-0.8	36.9*	6.0	-4.5	-0.9	51.4*
CC1(OC(=O)C2CCCC2)C(=O)C=C2C=C(c3ccsc3)N(Cc3ccccc3)C=C2C1=O (configuration not stated)	23.6	37.9*	4.8	4.8	-3.1	30.8
c1ccc(N=Nc2ccc3cccccc2-3)cc1	29.3	52.8*	21.4	16.4	7.6	64.3*
CC(C)(C)n1ncc2c(=O)n(CC(=O)c3ccc(Cl)cc3)cnc21	-10.2	-1.2	-4.7	-6.1	3.8	x
CCN1C[C@@H]2[C@@H]3C(=O)N(C)C(=O)[C@@H]3[C@](Cc3ccccc3)(C1=O)N2C(=O)c1ccc(C)cc1	1.4	-0.1	2.6	-2.7	-0.4	x
COc1ccc2cc(CO)n(C)c2c1	1.8	41.8*	-1.5	11.0	6.5	22.6
CCc1cc2c(=O)c(-c3nc4ccccc4n3C)c(COCC(=O)O)oc2cc1OC(=O)C(C)(C)C	2.1	48.0*	-3.3	-1.7	7.4	14.6
Oc1c(C(c2ccc(Cl)cc2)N2CCCC2)cc(Cl)c2cccnc12 (configuration not stated)	10.0	41.4*	-6.6	8.8	2.8	60.2*
Cc1ccc(-c2cc(NC(=O)Cc3c[nH]c4ccccc34)ccc2N(C)c2cccnc2)cc1	24.8	x	x	2.7	-0.8	x
O=C(Nc1ccc(N2CCCC2)cc1)c1cc(Cl)ccc1Cl	2.1	59.4*	13.4	6.7	7.4	5.7
O=C(N[C@H](Cc1ccccc1)C(=O)NCC1CCCCC1)[C@H]1O[C@@H](n2ccc(=O)[nH]c2=O)[C@H](O)[C@@H]1O	1.6	x	x	0.9	-0.7	x
FC(F)(F)c1ccc(C2Nc3cccc4cccc(c34)N2)cc1	3.7	6.1	4.0	4.1	-0.8	x
COc1ccc2nc(N=NC3=C(O)CC(C)(C)CC3=O)sc2c1	26.5	52.9*	12.8	-3.5	4.9	58.3*
COc1cccc2c(N/N=C/c3ccc(O)c(O)c3)cc(C)nc12	14.6	47.1*	2.2	-3.5	5.0	76.7*
Cc1ccc(N=Cc2cc(Cc3ccccc3Cl)cc([N+](=O)[O-])c2O)c(O)c1	x	70.6*	21.5	x	x	65.4*
NC(=O)c1ccc(NC(=O)COC(=O)c2ccccc2SCC(=O)N2CCCC2)cc1	3.6	2.0	-2.1	-1.9	7.7	x
O=C(/C=C/c1ccc([N+](=O)[O-])cc1)c1cccs1	-3.6	8.1	0.7	4.5	-2.9	x
